# Laboratory results reported in ChEMBL document CHEMBL4732018, “Design, synthesis, and biological evaluation of pyrazole-linked aloe emodin derivatives as potential anticancer agents” (RSC Med Chem, 2021).
# Active and inactive are the calls of the source. The rule behind the calls is not given here.
# Legend:
# [1] = system: B16-F10; assay: Anticancer activity against mouse B16-F10 cells assessed as cell growth inhibition measured after 48 hrs by MTT assay; assay type: functional, cell-based; conditions: B16-F10, 48 h
# Method in brief: (§1)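 MTT test on ATCC lines grown in RPMI with 10% FBS and antibiotic/antimycotic at 37 °C in 5% CO₂. Cells were seeded at 4 x 10^3/well and treated for 48 h at 2.5, 5, 10 and 20 µM, from DMSO stocks diluted in medium. MTT (10 mg/mL stock) was then added for 3 h and absorbance read at 540 nm. IC50 derived; three independent experiments.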
# [2] = system: HEK293; assay: Cytotoxicity against human HEK293 cells assessed as cell growth inhibition measured after 48 hrs by MTT assay; assay type: cell-based; conditions: HEK293, 48 h; method in brief: as §1
# [3] = system: MDA-MB-231; assay: Anticancer activity against human MDA-MB-231 cells assessed as cell growth inhibition measured after 48 hrs by MTT assay; assay type: functional, cell-based; conditions: MDA-MB-231, 48 h; method in brief: as §1
# [4] = system: HepG2; assay: Anticancer activity against human HepG2 cells assessed as cell growth inhibition measured after 48 hrs by MTT assay; assay type: functional, cell-based; conditions: HepG2, 48 h; method in brief: as §1
# [5] = system: MCF7; assay: Anticancer activity against human MCF-7 cells assessed as cell growth inhibition measured after 48 hrs by MTT assay; assay type: functional, cell-based; conditions: MCF7, 48 h; method in brief: as §1
# [6] = system: MDA-MB-231; assay: Induction of cell cycle arrest in human MDA-MB-231 cells assessed as accumulation at G1/S phase at 10 uM measured after 24 hrs by PI staining based flow cytometry (reference value: 19.33 %); assay type: functional
# [7] = system: MDA-MB-231; assay: Induction of apoptosis in human MDA-MB-231 cells assessed as increase in caspase 2 activity at 5 to 20 uM pretreated for 48 hrs followed by VDVAD-pNA substrate addition for 2 hrs by colorimetric analysis; assay type: functional, cell-based; conditions: dose 5-20 µM, time 50.0 hrs
# Method in brief: (§2)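 Colorimetric caspase kit. MDA-MB-231 cells were cultured 24 h, then treated at 0, 5, 10 and 20 µM for 48 h. Lysates were mixed with reaction buffer containing 10 mM DTT. pNA substrate was added at 4 mM final (VDVAD for caspase-2, DEVD for caspase-3, VEID for caspase-6) and incubated 2 h at 37 °C. Absorbance read at 405 nm; triplicate, mean ± SD.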
# [8] = system: MDA-MB-231; assay: Induction of cell cycle arrest in human MDA-MB-231 cells assessed as accumulation at G1/S phase at 20 uM measured after 24 hrs by PI staining based flow cytometry (reference value: 19.33 %); assay type: functional
# [9] = system: MDA-MB-231; assay: Induction of cell cycle arrest in human MDA-MB-231 cells assessed as accumulation at G0/G1 phase at 5 uM measured after 24 hrs by PI staining based flow cytometry (reference value: 76.36 %); assay type: functional
# [10] = system: MDA-MB-231; assay: Induction of cell cycle arrest in human MDA-MB-231 cells assessed as accumulation at sub G0 phase at 10 uM measured after 24 hrs by PI staining based flow cytometry (reference value: 1.33 %); assay type: functional
# [11] = system: MDA-MB-231; assay: Induction of cell cycle arrest in human MDA-MB-231 cells assessed as accumulation at sub G0 phase at 20 uM measured after 24 hrs by PI staining based flow cytometry (reference value: 1.33 %); assay type: functional
# [12] = system: MDA-MB-231; assay: Induction of apoptosis in human MDA-MB-231 cells assessed as increase in caspase 3 activity at 5 to 20 uM pretreated for 48 hrs followed by DEVD-pNA substrate addition for 2 hrs by colorimetric analysis; assay type: functional, cell-based; conditions: dose 5-20 µM, time 50.0 hrs; method in brief: as §2
# [13] = system: MDA-MB-231; assay: Induction of apoptosis in human MDA-MB-231 cells assessed as early apoptotic cells at 5 uM measured after 24 hrs by Annexin V-FITC/PI staining based flow cytometric analysis (reference value: 6.73 %); assay type: functional
# [14] = system: MDA-MB-231; assay: Induction of apoptosis in human MDA-MB-231 cells assessed as increase in caspase 9 activity at 5 to 20 uM pretreated for 48 hrs followed by LEHD-pNA substrate addition for 2 hrs by colorimetric analysis; assay type: functional, cell-based; conditions: dose 5-20 µM, time 50.0 hrs
# [15] = system: MDA-MB-231; assay: Induction of apoptosis in human MDA-MB-231 cells assessed as late apoptotic cells at 5 uM measured after 24 hrs by Annexin V-FITC/PI staining based flow cytometric analysis; assay type: functional
# [16] = system: MDA-MB-231; assay: Induction of cell cycle arrest in human MDA-MB-231 cells assessed as accumulation at G2/M phase at 10 uM measured after 24 hrs by PI staining based flow cytometry (reference value: 4.31 %); assay type: functional
# [17] = system: MDA-MB-231; assay: Induction of cell cycle arrest in human MDA-MB-231 cells assessed as accumulation at G2/M phase at 20 uM measured after 24 hrs by PI staining based flow cytometry (reference value: 4.31 %); assay type: functional
# [18] = system: MDA-MB-231; assay: Induction of apoptosis in human MDA-MB-231 cells assessed as increase in caspase 8 activity at 5 to 20 uM pretreated for 48 hrs followed by IETD-pNA substrate addition for 2 hrs by colorimetric analysis; assay type: functional, cell-based; conditions: dose 5-20 µM, time 50.0 hrs
# [19] = system: MDA-MB-231; assay: Induction of cell cycle arrest in human MDA-MB-231 cells assessed as accumulation at sub G0 phase at 5 uM measured after 24 hrs by PI staining based flow cytometry (reference value: 1.33 %); assay type: functional
# [20] = system: MDA-MB-231; assay: Induction of apoptosis in human MDA-MB-231 cells assessed as early apoptotic cells at 20 uM measured after 24 hrs by Annexin V-FITC/PI staining based flow cytometric analysis (reference value: 6.73 %); assay type: functional
# [21] = system: MDA-MB-231; assay: Induction of apoptosis in human MDA-MB-231 cells assessed as early apoptotic cells at 10 uM measured after 24 hrs by Annexin V-FITC/PI staining based flow cytometric analysis (reference value: 6.73 %); assay type: functional
# [22] = system: MDA-MB-231; assay: Induction of cell cycle arrest in human MDA-MB-231 cells assessed as accumulation at G2/M phase at 5 uM measured after 24 hrs by PI staining based flow cytometry (reference value: 4.31 %); assay type: functional
# [23] = system: MDA-MB-231; assay: Induction of cell cycle arrest in human MDA-MB-231 cells assessed as accumulation at G0/G1 phase at 10 uM measured after 24 hrs by PI staining based flow cytometry (reference value: 76.36 %); assay type: functional
# [24] = system: MDA-MB-231; assay: Induction of cell cycle arrest in human MDA-MB-231 cells assessed as accumulation at G0/G1 phase at 20 uM measured after 24 hrs by PI staining based flow cytometry (reference value: 76.36 %); assay type: functional
# [25] = system: MDA-MB-231; assay: Induction of apoptosis in human MDA-MB-231 cells assessed as increase in caspase 6 activity at 5 to 20 uM pretreated for 48 hrs followed by VEID-pNA substrate addition for 2 hrs by colorimetric analysis; assay type: functional, cell-based; conditions: dose 5-20 µM, time 50.0 hrs; method in brief: as §2
# [26] = system: MDA-MB-231; assay: Induction of membrane disintegrity in human MDA-MB-231 cells assessed as increase in LDH release at 2.5 to 20 uM incubated for 48 hrs by LDH leakage assay; assay type: functional, cell-based; conditions: dose 2.5-20 µM
# Method in brief: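 Extracellular LDH kit assay. Cells were seeded at 4 x 10^3/well and treated 48 h at various concentrations. 20 µL of culture supernatant was assayed with absorbance at 450 nm. Results are expressed as % LDH leakage relative to untreated control cells; triplicate, mean ± SD.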
# [27] = system: MDA-MB-231; assay: Induction of apoptosis in human MDA-MB-231 cells assessed as late apoptotic cells at 10 uM measured after 24 hrs by Annexin V-FITC/PI staining based flow cytometric analysis; assay type: functional
# [28] = system: MDA-MB-231; assay: Induction of apoptosis in human MDA-MB-231 cells assessed as late apoptotic cells at 20 uM measured after 24 hrs by Annexin V-FITC/PI staining based flow cytometric analysis; assay type: functional
# [29] = system: MDA-MB-231; assay: Induction of cell cycle arrest in human MDA-MB-231 cells assessed as accumulation at G1/S phase at 5 uM measured after 24 hrs by PI staining based flow cytometry (reference value: 19.33 %); assay type: functional
structure (smiles),measurement,setting,value
CCOC(=O)c1c(-c2cc(O)c3c(c2)C(=O)c2cccc(O)c2C3=O)nn(-c2cccc(C)c2)c1C(=O)OCC,IC50,[1],3.46 µM
same,IC50,[2],1.12 µM
same,IC50,[3],0.99 µM
same,IC50,[4],1.15 µM
same,IC50,[5],6.35 µM
CCOC(=O)c1c(-c2cc(O)c3c(c2)C(=O)c2cccc(O)c2C3=O)nn(-c2ccc(C(C)C)cc2)c1C(=O)OCC,IC50,[1],1.15 µM
same,IC50,[2],9.32 µM
same,IC50,[3],4.46 µM
same,IC50,[4],3.35 µM
same,IC50,[5],0.87 µM
CCOC(=O)c1c(-c2cc(O)c3c(c2)C(=O)c2cccc(O)c2C3=O)nn(-c2ccccc2C)c1C(=O)OCC,IC50,[1],1.57 µM
same,IC50,[2],2.47 µM
same,IC50,[3],7.56 µM
same,IC50,[4],1.35 µM
same,IC50,[5],1.13 µM
O=C1c2cccc(O)c2C(=O)c2c(O)cc(CO)cc21 [ALOE-EMODIN],IC50,[1],3.12 µM
same,IC50,[2],1 µM
same,IC50,[3],12.2 µM
same,IC50,[4],6.13 µM
same,IC50,[5],4.14 µM
COC(=O)c1c(-c2cc(O)c3c(c2)C(=O)c2cccc(O)c2C3=O)nn(-c2ccc(C)cc2)c1C(=O)OC,Activity,[6],32.1%
same,Activity,[7],Active
same,Activity,[8],17.85%
same,Activity,[9],57.25%
same,IC50,[1],9.57 µM
same,Activity,[10],8.2%
same,IC50,[2],30.1 µM
same,Activity,[11],25.8%
same,Activity,[12],Active
same,Activity,[13],38.3%
same,Activity,[14],Active
same,Activity,[15],19%
same,Activity,[16],4.54%
same,Activity,[17],12.33%
same,Activity,[18],Active
same,Activity,[19],3.22%
same,Activity,[20],12.47%
same,Activity,[21],16.43%
same,IC50,[3],1.32 µM
same,Activity,[22],5.77%
same,Activity,[23],63.3%
same,IC50,[4],5.62 µM
same,IC50,[5],0.99 µM
same,Activity,[24],69.82%
same,Activity,[25],Active
same,Activity,[26],Active
same,Activity,[27],38.13%
same,Activity,[28],71.81%
same,Activity,[29],36.97%
CCOC(=O)c1c(-c2cc(O)c3c(c2)C(=O)c2cccc(O)c2C3=O)nn(-c2ccc(OC)cc2)c1C(=O)OCC,IC50,[1],2.15 µM
same,IC50,[2],10.1 µM
same,IC50,[3],4.7 µM
same,IC50,[4],5.68 µM
same,IC50,[5],3.86 µM
CCOC(=O)c1c(-c2cc(O)c3c(c2)C(=O)c2cccc(O)c2C3=O)nn(-c2ccc(C)c(C)c2)c1C(=O)OCC,IC50,[1],1.85 µM
same,IC50,[2],1.03 µM
same,IC50,[3],0.9 µM
same,IC50,[4],1 µM
same,IC50,[5],1.04 µM
CCOC(=O)c1c(-c2cc(O)c3c(c2)C(=O)c2cccc(O)c2C3=O)nn(-c2ccc(OC(F)(F)F)cc2)c1C(=O)OCC,IC50,[1],3.35 µM
same,IC50,[2],9.76 µM
same,IC50,[3],3.96 µM
same,IC50,[4],6.23 µM
same,IC50,[5],3.58 µM
COC(=O)c1c(-c2cc(O)c3c(c2)C(=O)c2cccc(O)c2C3=O)nn(-c2ccccc2)c1C(=O)OC,IC50,[1],5.61 µM
same,IC50,[2],8.86 µM
same,IC50,[3],6.78 µM
same,IC50,[4],3.41 µM
same,IC50,[5],9.96 µM
CCOC(=O)c1c(-c2cc(O)c3c(c2)C(=O)c2cccc(O)c2C3=O)nn(-c2ccc(Cl)cc2)c1C(=O)OCC,IC50,[1],3.9 µM
same,IC50,[2],1.09 µM
same,IC50,[3],6.2 µM
same,IC50,[4],2.16 µM
same,IC50,[5],3.96 µM
